Results on eight compounds are retold here after ChEMBL document CHEMBL1122664, “Synthesis and evaluation of 19-aza- and 19-aminoandrostenedione analogues as potential aromatase inhibitors” (J Med Chem, 1984).

Where “and” joins values, the source holds several entries; their conditions need not be identical. Identical values can stand only once. Bounds are passed on as bounds.

For data set [1], the target named is T1, Aromatase (Homo sapiens, UniProt P11511).
T1 sequence (P11511 whole entry): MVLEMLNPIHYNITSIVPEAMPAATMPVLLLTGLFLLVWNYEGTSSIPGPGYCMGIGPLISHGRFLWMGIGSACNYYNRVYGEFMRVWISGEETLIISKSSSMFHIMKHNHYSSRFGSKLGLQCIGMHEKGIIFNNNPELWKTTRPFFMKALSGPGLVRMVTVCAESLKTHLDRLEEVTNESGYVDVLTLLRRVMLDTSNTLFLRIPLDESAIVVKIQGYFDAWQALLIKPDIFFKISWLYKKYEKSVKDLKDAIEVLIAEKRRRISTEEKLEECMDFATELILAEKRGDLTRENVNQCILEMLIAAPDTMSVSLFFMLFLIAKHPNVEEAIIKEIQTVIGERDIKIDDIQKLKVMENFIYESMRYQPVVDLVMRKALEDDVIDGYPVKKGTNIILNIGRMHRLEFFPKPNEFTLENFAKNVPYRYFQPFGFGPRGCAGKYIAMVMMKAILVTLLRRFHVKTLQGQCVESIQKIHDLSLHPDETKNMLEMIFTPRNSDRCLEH
The data set is described as follows: Inhibition of 0.25 uM [1-3H]-androst-4-ene-3,17-dione binding to Cytochrome P450 19A1. In short, it runs like this: (§1)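 Tritiated water release assay using lyophilized, twice-washed human term placental microsomes (0.1 mg protein) with [1-³H]androstenedione at 0.25 μM (5 × KM) and inhibitor at 0.25 or 1.25 μM. NADPH-generating system in 10 mM K phosphate with KCl, EDTA and DTT; 15 min at 25 °C. Stopped with CHCl₃; charcoal-treated aqueous ³H₂O counted. Triplicates; % inhibition versus concurrent controls.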

In data set [2] the target is T1, Aromatase. In words: Inhibition of 1.25 uM [1-3H]-androst-4-ene-3,17-dione binding to Cytochrome P450 19A1. The method, boiled down: as §1

For orientation: Inhibition means the relative decrease from the control value, in per cent. A high value points to a response far below the control.

In the case of `C[C@]12CC[C@H]3[C@@H](CCC4=CC(=O)CC[C@@]43N=C=O)[C@@H]1CCC2=O`, the Inhibition in data set [1] and in data set [2] was under 2% each time.

On to `C[C@]12CC[C@H]3[C@@H](CCC4=CC(=O)CC[C@@]43CNC(=O)C(F)(F)F)[C@@H]1CCC2=O`, for which the Inhibition in data set [1] stood at 2.5%; in data set [2], 11.4%.

As to `C[C@]12CCC(=O)C(O)=C1CC[C@@H]1[C@@H]2CC[C@]2(C)C(=O)CC[C@@H]12` [FORMESTANE], the results for the Inhibition in data set [1] and in data set [2] were 50.1% and 81.6%, respectively.

For `CC(=O)NC[C@]12CCC(=O)C=C1CC[C@@H]1[C@@H]2CC[C@]2(C)C(=O)CC[C@@H]12`, the Inhibition in data set [1] was under 2%; in data set [2], 13.2%.

On to `C[C@]12CC[C@H]3[C@@H](CCC4=CC(=O)CC[C@@]43N)[C@@H]1CCC2=O`, for which the Inhibition in data set [1] was 9.4% and 6.9%; in data set [2] it was 19.2% and 10.9%.

In the case of `COC(=O)N[C@]12CCC(=O)C=C1CC[C@H]1[C@@H]3CCC(=O)[C@@]3(C)CC[C@@H]12`, the Inhibition in data set [1] and in data set [2] was under 2% throughout.

With `C[C@]12CC[C@H]3[C@@H](CCC4=CC(=O)CC[C@@]43/C=N\O)[C@@H]1CCC2=O`, the Inhibition in data set [1] was 8.6%; in data set [2], 4.1%.

In the case of `C[C@]12CCC(=O)C=C1C[C@@H](Sc1ccc(N)cc1)[C@@H]1[C@@H]2CC[C@]2(C)C(=O)CC[C@@H]12`, the figures for the Inhibition in data set [1] and in data set [2] were 54.8% and 83.1%, respectively.
